In assay [1] the target is T1, Ribosomal protein S6 kinase alpha-3 (Homo sapiens, UniProt P51812). The assay is described as follows: Inhibition of RSK2 (unknown origin) using AKRRRLSSLRA as substrate at 10 uM after 60 mins by fluorescence assay relative to control.
Assay [2] concerns MCF7. The assay is described as follows: Cytotoxicity against human MCF7 cells assessed as growth inhibition at 100 uM after 48 hrs by MTT assay relative to control. Type of assay: functional. The conditions noted are these: MCF7, 48 h, read-out: GI. Summed up: (§1)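 Single-concentration screen at 100 µM by 48 h MTT. MCF-7 cells were grown in DMEM plus 10% FBS and PC 3 cells in F-12K, 5 × 10^3 cells per well. After 4 h with MTT at 37 °C, formazan was dissolved in DMSO and absorbance read at 570 nm. Percent inhibition is reported.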
Background: Tetrazolium assays rely on reduction of a dye to a coloured formazan, in cell work by metabolically active cells.

Assay [3] deals with PC-3. The assay is described as follows: Cytotoxicity against human PC3 cells assessed as growth inhibition at 100 uM after 48 hrs by MTT assay relative to control. It counts as functional. As to conditions: PC-3, 48 h, read-out: GI. Summed up:
as §1

For assay [4], the target named is T1, Ribosomal protein S6 kinase alpha-3. The assay is described as follows: Inhibition of RSK2 (unknown origin) using AKRRRLSSLRA as substrate after 60 mins by fluorescence assay.
The test system of assay [5] is PC-3. The assay is described as follows: Cytotoxicity against human PC3 cells assessed as growth inhibition after 48 hrs by MTT assay. Type of assay: functional, cell-based. As to conditions: PC-3, 48 h. Summed up: (§2)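 MCF-7 cells grown in DMEM plus 10% FBS and PC 3 cells in F-12K, both seeded at 5 × 10^3 per well. Cells were exposed to compounds at various concentrations for 48 h. MTT was then added for 4 h at 37 °C in 5% CO2, formazan was dissolved in DMSO, and absorbance was read at 570 nm. IC50 was taken from inhibition curves of three independent experiments and measured only where inhibition at 100 µM exceeded 50%.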

Assay [6] concerns MCF7. Kind of assay: Cytotoxicity against human MCF7 cells assessed as growth inhibition after 48 hrs by MTT assay. As to conditions: MCF7, 48 h. It counts as functional, cell-based. Summed up:
as §2

Assay [7] has as its target T1, Ribosomal protein S6 kinase alpha-3. The assay is described as follows: Inhibition of RSK2 (unknown origin).

The term inhibition denotes the share of the control response that was lost under treatment. Low readings indicate little suppression, high ones strong suppression. Usually IC50 stands for the concentration that inhibits the measured activity by half.

T1 sequence (P51812 whole entry): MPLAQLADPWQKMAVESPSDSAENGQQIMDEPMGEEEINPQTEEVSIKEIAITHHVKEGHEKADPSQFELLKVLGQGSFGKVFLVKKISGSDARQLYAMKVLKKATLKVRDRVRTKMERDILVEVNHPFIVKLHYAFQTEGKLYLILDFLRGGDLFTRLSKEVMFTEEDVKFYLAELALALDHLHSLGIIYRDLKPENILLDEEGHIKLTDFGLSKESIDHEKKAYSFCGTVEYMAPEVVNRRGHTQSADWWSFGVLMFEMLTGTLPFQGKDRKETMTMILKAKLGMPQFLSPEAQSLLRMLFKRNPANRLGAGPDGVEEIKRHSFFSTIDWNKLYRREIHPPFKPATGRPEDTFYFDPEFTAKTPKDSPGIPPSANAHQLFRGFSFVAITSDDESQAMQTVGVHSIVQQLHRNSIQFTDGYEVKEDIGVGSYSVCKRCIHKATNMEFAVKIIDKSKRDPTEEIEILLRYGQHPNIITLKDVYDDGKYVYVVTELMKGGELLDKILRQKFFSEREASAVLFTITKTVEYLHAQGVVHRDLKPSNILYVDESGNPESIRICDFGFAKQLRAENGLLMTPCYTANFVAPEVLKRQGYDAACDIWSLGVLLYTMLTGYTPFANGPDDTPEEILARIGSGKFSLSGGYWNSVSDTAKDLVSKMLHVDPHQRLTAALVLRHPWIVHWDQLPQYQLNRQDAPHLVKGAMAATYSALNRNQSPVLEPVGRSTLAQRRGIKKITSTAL

`O=C1Nc2ccc(F)cc2/C1=C/c1c[nH]nc1-c1ccc(F)cc1`: the inhibition in assay [1] was less than 10%.
The same measure, in the same setting: with `O=C1Nc2ccc(F)cc2/C1=C/c1ccc(-c2ccccc2Cl)o1` the figure was 17.1%; with `O=C1Nc2ccc(Br)cc2/C1=C/c1c[nH]nc1-c1ccccc1`, 33.6%; with `O=C1Nc2ccc(Cl)cc2/C1=C/c1ccc(-c2ccccc2Cl)o1`, 32.1%.
On the same count and under the same terms, with `O=C1Nc2ccc(Br)cc2/C1=C/c1c[nH]nc1-c1ccc(F)cc1` the figure was less than 10%.
Regarding `Cc1cccc2c1NC(=O)/C2=C1\SC(=S)NC1=O`, the results for the inhibition of growth at 100 µM in assay [2] and in assay [3] were 41.5% and less than 10%, respectively. This compound gave an inhibition in assay [1] of 92.4%. In assay [4], this compound displayed an IC50 of 1.68 µM.
`O=C1Nc2ccc(Br)cc2/C1=C\c1ccco1`: the half-inhibitory concentration (IC50) turned out to be 16.9 µM in assay [5], 9.84 µM in assay [6] and 1.51 µM in assay [4]. In assay [1], the inhibition was determined as 87.3%.
The compound `N=C1NC(=O)/C(=C2/C(=O)Nc3cc(Cl)ccc32)S1` had an inhibition in assay [1] of 18.4%.
Same read-out and setting: with `O=C1Nc2ccc(Cl)cc2/C1=C/c1c[nH]nc1-c1ccc(F)cc1` the figure was 44.5%.
Consider `Nc1ccc2c(c1)/C(=C\c1ccco1)C(=O)N2`, for which the results for the IC50 in assay [6] and in assay [4] were 15.5 µM and 2.49 µM, respectively. The inhibition of growth at 100 µM in assay [3] is less than 10%. In assay [1], this compound had an inhibition of 100%.
Turning to `O=C1Nc2ccc(Cl)cc2/C1=C1/S/C(=N\c2ccccc2)N(c2ccccc2)C1=O`, in assay [1], the inhibition is less than 10%.
On the same count and under the same terms, with `O=C1Nc2ccc(Cl)cc2/C1=C/c1c[nH]nc1-c1ccccc1` the figure was 33.2%; with `CC(=O)NN1C(=O)/C(=C2/C(=O)Nc3ccc(C)cc32)SC1=S`, 41.1%.
For the compound `O=C1Nc2ccc(Cl)cc2/C1=C\c1ccco1`, the results for the IC50 in assay [5], in assay [6] and in assay [4] were 23.9 µM, 14.7 µM and 2.02 µM, respectively. Besides, in assay [1], the inhibition is 84.8%.
`O=C1Nc2ccc(Br)cc2/C1=N/NC(=O)c1ccc2c(c1)OCO2` had an inhibition in assay [1] of less than 10%.
On to `O=C1Nc2ccc([N+](=O)[O-])cc2/C1=C\c1ccco1`, for which the inhibition in assay [1] was determined as 29.8%.
Same read-out and setting: with `O=C1Nc2ccc(Br)cc2/C1=N/NC(=O)c1ccco1` the figure was 11.5%; with `CCn1c(/C=C2\C(=O)Nc3ccccc32)nc2ccccc2c1=O`, less than 10%.
`O=C1Nc2ccc(Br)cc2/C1=C/c1ccc(-c2cccc(Br)c2)o1`: the inhibition in assay [1] is less than 10%.
Still for that read-out and setting: with `O=C1Nc2ccc(Cl)cc2/C1=C/c1ccc(-c2cccc(Br)c2)o1` the figure was less than 10%.
Turning to `CCc1cccc2c1NC(=O)/C2=C1\SC(=S)NC1=O`, the inhibition of growth at 100 µM in assay [2] is 16%; in assay [3] it was 40.9%. Moreover, the inhibition in assay [1] amounted to 50.1%. In addition, half-maximal inhibition in assay [4] (IC50) was put at 17 µM.
Take `Cc1c(Cl)ccc2c1NC(=O)/C2=C1\SC(=S)NC1=O`: the inhibition in assay [1] was determined as 39.6%.
Still for that read-out and setting: with `Cc1ccc(N/N=C2/C(=O)Nc3ccc(F)cc32)cc1` the figure was 30.1%; with `NC(=O)c1ccc(/N=C2/C(=O)Nc3ccccc32)cc1`, less than 10%; with `O=C1Nc2ccccc2/C1=C/c1ccc(-c2c(Cl)cc(C(F)(F)F)cc2Cl)o1`, less than 10%.
Still for that read-out and setting: with `COc1ccc2c(c1)/C(=C\c1ccco1)C(=O)N2` the figure was 25.6%.
For the compound `O=C1Nc2ccccc2/C1=C/c1c[nH]nc1-c1ccccc1`, the figures for the IC50 in assay [5], in assay [6] and in assay [4] were 6.19 µM, 8.55 µM and 2.72 µM, respectively. The compound also returned an inhibition in assay [1] of 79.5%.
For the compound `O=C1Nc2ccccc2/C1=C/c1ccco1`, the IC50 in assay [7] was 7.76 µM; in assay [6], 30.1 µM; in assay [4] it was 3.47 µM. Besides, in assay [3], the inhibition of growth at 100 µM was less than 10%. The inhibition in assay [1] was determined as 69.6%.
In turn, `O=C1Nc2ccccc2/C1=C/c1ccc(-c2ccccc2Cl)o1` showed an inhibition in assay [1] of 16.8%.
As for `O=C1Nc2ccccc2/C1=C/c1ccc(-c2cccc(Br)c2)o1`, the inhibition in assay [1] amounted to 21.9%.
As for `CCc1ccc2c(c1)/C(=N\NC(=O)CSc1ccc(Cl)cc1)C(=O)N2`, the inhibition in assay [1] was less than 10%.
The same measure, in the same setting: with `O=C1Nc2ccc(Br)cc2/C1=C/c1ccc(-c2ccccc2Cl)o1` the figure was 22.3%; with `O=C1Nc2ccc(F)cc2/C1=C/c1ccc(-c2cccc(Br)c2)o1`, 26.3%.
In assay [1], `O=C1Nc2ccccc2/C1=N/N=C1\CCCc2c1[nH]c1ccc(Cl)cc21` yielded an inhibition of less than 10%.
In the case of `Cn1cc(C2=C(c3cn(CCCSC(=N)N)c4ccccc34)C(=O)NC2=O)c2ccccc21` [BISINDOLYLMALEIMIDE IX], in assay [5], the IC50 turned out to be 1.74 µM.
As for `O=C1Nc2ccccc2/C1=C/c1c[nH]nc1-c1ccc(F)cc1`, the inhibition in assay [1] turned out to be 38.6%.
`COc1ccc(-n2c(/C=C3\C(=O)Nc4ccccc43)nc3ccc(I)cc3c2=O)cc1` had an inhibition in assay [1] of 13.4%.
Consider `O=C1Nc2ccc(F)cc2/C1=C/c1c[nH]nc1-c1ccccc1`, for which the inhibition of growth at 100 µM in assay [2] and in assay [3] was less than 10% in each case. The compound also had an inhibition in assay [1] of 78.4%. For the same compound, in assay [4], the IC50 was determined as 8.59 µM.
For the compound `O=C1Nc2ccc(Cl)cc2/C1=C/c1c[nH]nc1-c1ccc(Cl)cc1`, the inhibition in assay [1] was less than 10%.
In turn, `O=C1Nc2ccccc2/C1=C/c1ccc(CN2C(=O)c3ccccc3C2=O)o1` showed an inhibition in assay [1] of 16.5%.

The values above are taken from ChEMBL document CHEMBL2346519, “Substituted indolin-2-ones as p90 ribosomal S6 protein kinase 2 (RSK2) inhibitors: Molecular docking simulation and structure-activity relationship analysis” (Bioorg Med Chem, 2013).
